Experiments:
Type in all cases: functional
U-251 = experiment: Growth inhibition of human U251 cells after 48 hrs by sulforhodamine B assay; conditions: U-251, 48 h
Method in brief: (§1)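 NCI-60 panel screen by SRB assay (Rubinstein method). Percentage growth taken from optical density of SRB colour, read before and 48 hrs after exposure to compound or vehicle control. All analogues first screened at 10^-5 M. Analogues giving 60% growth inhibition at that level in at least eight lines then went to a five-concentration dose-response study.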

MDA-MB-468 = experiment: Growth inhibition of human MDA-MB-468 cells after 48 hrs by sulforhodamine B assay; conditions: MDA-MB-468, 48 h; method in brief: as §1
[1] = Growth inhibition of human RPMI8226 cells after 48 hrs by sulforhodamine B assay; conditions: RPMI-8226, 48 h; method in brief: as §1
[2] = Growth inhibition of human SF268 cells after 48 hrs by sulforhodamine B assay; conditions: SF-268, 48 h; method in brief: as §1
A498 = experiment: Growth inhibition of human A498 cells after 48 hrs by sulforhodamine B assay; conditions: A498, 48 h
Method in brief: (§2)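 NCI-60 sulforhodamine B screen. Compounds were first tested at a single dose of 10⁻⁵ M; hits, defined as ≥60% growth inhibition in at least eight lines, went on to a five-concentration dose–response. SRB optical density was read before and 48 h after exposure to compound or vehicle. Percentage growth was calculated from OD.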

[3] = Growth inhibition of human DU145 cells after 48 hrs by sulforhodamine B assay; conditions: DU-145, 48 h; method in brief: as §1
MDA-MB-435 = experiment: Growth inhibition of human MDA-MB-435 cells after 48 hrs by sulforhodamine B assay; conditions: MDA-MB-435, 48 h; method in brief: as §2
SK-MEL-2 = experiment: Growth inhibition of human SK-MEL-2 cells after 48 hrs by sulforhodamine B assay; conditions: SK-MEL-2, 48 h; method in brief: as §1
A549 = experiment: Growth inhibition of human A549/ATCC cells after 48 hrs by sulforhodamine B assay; conditions: A549, 48 h; method in brief: as §1
NCI-H460 = experiment: Growth inhibition of human NCI-H460 cells after 48 hrs by sulforhodamine B assay; conditions: NCI-H460, 48 h; method in brief: as §1
[4] = Growth inhibition of human HCT15 cells after 48 hrs by sulforhodamine B assay; conditions: HCT-15, 48 h; method in brief: as §1
MCF7 = experiment: Growth inhibition of human MCF7 cells after 48 hrs by sulforhodamine B assay; conditions: MCF7, 48 h; method in brief: as §1
[5] = Growth inhibition of human PC3 cells after 48 hrs by sulforhodamine B assay; conditions: PC-3, 48 h; method in brief: as §1
[6] = Growth inhibition of human UO31 cells after 48 hrs by sulforhodamine B assay; conditions: UO-31, 48 h; method in brief: as §1
ACHN = experiment: Growth inhibition of human ACHN cells after 48 hrs by sulforhodamine B assay; method in brief: as §1
[7] = Growth inhibition of human HL-60(TB) cells after 48 hrs by sulforhodamine B assay; conditions: HL-60, 48 h; method in brief: as §1
[8] = Growth inhibition of human HOP92 cells after 48 hrs by sulforhodamine B assay; conditions: HOP-92, 48 h; method in brief: as §1
[9] = Growth inhibition of human OVCAR3 cells after 48 hrs by sulforhodamine B assay; conditions: OVCAR-3, 48 h; method in brief: as §2
KM12 = experiment: Growth inhibition of human KM12 cells after 48 hrs by sulforhodamine B assay; conditions: KM12, 48 h; method in brief: as §1
SK-MEL-5 = experiment: Growth inhibition of human SK-MEL-5 cells after 48 hrs by sulforhodamine B assay; conditions: SK-MEL-5, 48 h; method in brief: as §1
MDA-MB-231 = experiment: Growth inhibition of human MDA-MB-231 cells after 48 hrs by sulforhodamine B assay; conditions: MDA-MB-231, 48 h; method in brief: as §1
[10] = Growth inhibition of human MOLT4 cells after 48 hrs by sulforhodamine B assay; conditions: MOLT-4, 48 h; method in brief: as §1
[11] = Growth inhibition of human SF295 cells after 48 hrs by sulforhodamine B assay; conditions: SF-295, 48 h; method in brief: as §1
[12] = Growth inhibition of human HOP62 cells after 48 hrs by sulforhodamine B assay; conditions: HOP-62, 48 h; method in brief: as §1
[13] = Growth inhibition of human SKOV3 cells after 48 hrs by sulforhodamine B assay; conditions: SK-OV-3, 48 h; method in brief: as §1
NCI-H23 = experiment: Growth inhibition of human NCI-H23 cells after 48 hrs by sulforhodamine B assay; conditions: NCI-H23, 48 h; method in brief: as §1
K562 = experiment: Growth inhibition of human K562 cells after 48 hrs by sulforhodamine B assay; conditions: K562, 48 h; method in brief: as §1
[14] = Growth inhibition of human COLO205 cells after 48 hrs by sulforhodamine B assay; conditions: COLO 205, 48 h; method in brief: as §1
[15] = Growth inhibition of human SNB75 cells after 48 hrs by sulforhodamine B assay; conditions: SNB-75, 48 h; method in brief: as §1
[16] = Growth inhibition of human SW620 cells after 48 hrs by sulforhodamine B assay; conditions: SW-620, 48 h; method in brief: as §1
[17] = Growth inhibition of human LOXIMVI cells after 48 hrs by sulforhodamine B assay; conditions: LOX IMVI; method in brief: as §1
HT-29 = experiment: Growth inhibition of human HT-29 cells after 48 hrs by sulforhodamine B assay; conditions: HT-29, 48 h; method in brief: as §1
[18] = Growth inhibition of human HCC2998 cells after 48 hrs by sulforhodamine B assay; conditions: HCC 2998, 48 h; method in brief: as §1
[19] = Growth inhibition of human NCI-ADR-RES cells after 48 hrs by sulforhodamine B assay; method in brief: as §1
CCRF-CEM = experiment: Growth inhibition of human CCRF-CEM cells after 48 hrs by sulforhodamine B assay; method in brief: as §1
786-0 = experiment: Growth inhibition of human 786-0 cells after 48 hrs by sulforhodamine B assay; conditions: 786-0, 48 h; method in brief: as §1
CAKI-1 = experiment: Growth inhibition of human CAKI-1 cells after 48 hrs by sulforhodamine B assay; conditions: CAKI-1, 48 h; method in brief: as §1
[20] = read-out: LD50 (the source's name)

Which results are given for `COc1cc(-c2n[nH]nc2-c2ccc3ccccc3n2)cc(OC)c1OC`?
GI50 (U-251): 37 nM; CC50 (U-251; [20]): > 100 µM; GI50 (MDA-MB-468): 35 nM; CC50 (MDA-MB-468; [20]): > 100 µM; GI50 [1]: 37 nM; CC50 [1, 20]: > 100 µM; GI50 [2]: 503 nM; CC50 [2, 20]: > 100 µM; GI50 (A498): 33 nM; LC50 (50% net cell kill) (A498; read-out: LD50): > 100 µM; GI50 [3]: 27 nM; CC50 [3, 20]: > 100 µM; GI50 (MDA-MB-435): < 10 nM; LC50 (concentration killing 50% of cells) (MDA-MB-435; read-out: LD50): > 100 µM; GI50 (SK-MEL-2): 27 nM; CC50 (SK-MEL-2; [20]): > 100 µM; GI50 (A549): 54 nM; CC50 (A549; [20]): > 100 µM; GI50 (NCI-H460): 38 nM; CC50 (NCI-H460; [20]): > 100 µM; GI50 [4]: 37 nM; CC50 [4, 20]: > 100 µM; GI50 (MCF7): 27 nM; CC50 (MCF7; [20]): > 100 µM; GI50 [5]: 46 nM; CC50 [5, 20]: > 100 µM; GI50 [6]: 92 nM; LC50 (concentration killing 50% of cells) ([6]; read-out: LD50): > 100 µM; GI50 (ACHN): 81 nM; CC50 (ACHN; [20]): > 100 µM; GI50 [7]: 30 nM; CC50 [7, 20]: > 100 µM; GI50 [8]: 99 nM; CC50 [8, 20]: > 100 µM; GI50 [9]: 11 nM; LC50 (concentration giving 50% net cell kill) ([9]; read-out: LD50): > 100 µM; GI50 (KM12): 35 nM; LC50 (concentration killing 50% of cells) (KM12; read-out: LD50): > 100 µM; GI50 (SK-MEL-5): 13 nM; CC50 (SK-MEL-5; [20]): > 100 µM; GI50 (MDA-MB-231): 94 nM; CC50 (MDA-MB-231; [20]): > 100 µM; GI50 [10]: 68 nM; CC50 [10, 20]: > 100 µM; GI50 [11]: 14 nM; CC50 [11, 20]: > 100 µM; GI50 [12]: 47 nM; LC50 (concentration killing 50% of cells) ([12]; read-out: LD50): > 100 µM; GI50 [13]: 75 nM; LC50 (concentration killing 50% of cells) ([13]; read-out: LD50): > 100 µM; GI50 (NCI-H23): 65 nM; LC50 (concentration giving 50% cell kill) (NCI-H23; read-out: LD50): > 100 µM; GI50 (K562): 26 nM; CC50 (K562; [20]): > 100 µM; GI50 [14]: 228 nM; CC50 [14, 20]: > 100 µM; GI50 [15]: 16 nM; CC50 [15, 20]: > 100 µM; GI50 [16]: 41 nM; LD50 (concentration killing 50% of cells) [16]: > 100 µM; GI50 [17]: 65 nM; CC50 [17, 20]: > 100 µM; GI50 (HT-29): 214 nM; LC50 (concentration killing 50% of cells) (HT-29; read-out: LD50): > 100 µM; GI50 [18]: 230 nM; CC50 [18, 20]: > 100 µM; GI50 [19]: 23 nM; CC50 [19, 20]: > 100 µM; GI50 (CCRF-CEM): 37 nM; LC50 (concentration killing 50% of cells) (CCRF-CEM; read-out: LD50): > 100 µM; GI50 (786-0): 43 nM; LC50 (concentration killing 50% of cells) (786-0; read-out: LD50): > 100 µM; GI50 (CAKI-1): 43 nM; CC50 (CAKI-1; [20]): > 100 µM

Source: ChEMBL document CHEMBL3739417, “Synthesis and biological evaluation of novel 4,5-disubstituted 2H-1,2,3-triazoles as cis-constrained analogues of combretastatin A-4” (2015)
